How the values were obtained:
[1] = Pharmacokinetic parameter AUC in mice following a single dose intraperitoneal administration of the compound; conditions: mouse, in vivo, ip
[2] = Time taken to decrease plasma concentration to half of its initial concentration after intraperitoneal administration; type: ADME, organism-based; conditions: ip
Summary of the method: (§1)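 Female NIH-Swiss mice (25–30 g) received one dose of micellar conjugate ip at 394 mg/kg (equivalent to 100 mg/kg parent nucleoside), or the parent at 100 mg/kg ip. An iv arm gave 205 mg/kg conjugate or 50 mg/kg parent. Three mice were taken per time point up to 24 h. Serum nucleoside was measured by HPLC-UV at 260 nm. Analysis was noncompartmental, with t1/2 = 0.693/λz.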

CCRF-CEM [3] = test: Effective concentration against HIV-1-infected CEM cells in mice administered intraperitoneally; type: functional, cell-based; conditions: Homo sapiens, in the assay text read “in vitro” for “in mice administered intraperitoneally”
Summary of the method: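 Conjugates were given as micellar suspensions made by sonication, in HIV-1-infected CEM cells. EC50 is the concentration protecting infected cells by 50%. IC50 is the concentration reducing viable cell number by 50%.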

CCRF-CEM [4] = test: Ability to reduce viable cell number on HIV-1-infected CEM cells in vitro; conditions: Homo sapiens
[5] = Time taken to decrease plasma concentration to half of its initial concentration after iv administration; type: ADME, organism-based
[6] = Time taken to decrease plasma concentration to half of its initial concentration after ip administration; type: ADME, organism-based
Summary of the method: as §1

AUC [1] [ng·h/mL]	half-life [2] [min]	EC50 (CCRF-CEM [3]) [µM]	IC50 (CCRF-CEM [4]) [µM]	half-life [5] [min]	half-life [6] [min]	Structure (SMILES)
25800	341	< 0.58	120			CCCCCCCCCCCCCCCCCCSCC(COP(=O)([O-])OP(=O)([O-])OC[C@H]1O[C@@H](n2cc(C)c(=O)[nH]c2=O)C[C@@H]1N=[N+]=[N-])OC(=O)CCCCCCCCCCCCCCC.[Na+].[Na+] (some centres not stated)
42300				53.4		[N-]=[N+]=N[C@H]1C[C@H](n2ccc(=O)[nH]c2=O)O[C@@H]1CO [NAVURIDINE]
		130	2800			CCCCCCCCCCCCCCCCCCSCC(COP(=O)(O)OP(=O)(O)OC[C@@H]1CC[C@H](n2ccc(N)nc2=O)O1)OC(=O)CCCCCCCCCCCCCCC (some centres not stated)
175000		0.186	191		16.8	Cc1cn([C@H]2C[C@H](N=[N+]=[N-])[C@@H](CO)O2)c(=O)[nH]c1=O [ZIDOVUDINE]
		17	380	390		CCCCCCCCCCCCCCCCCCSCC(COP(=O)([O-])OP(=O)([O-])OC[C@H]1O[C@@H](n2ccc(=O)[nH]c2=O)C[C@@H]1N=[N+]=[N-])OC(=O)CCCCCCCCCCCCCCC.[Na+].[Na+] (some centres not stated)
		57	14000			CCCCCCCCCCCCCCCC(=O)OC(COCCCCCCCCCCCCCC)COP(=O)(O)OP(=O)(O)OC[C@H]1O[C@@H](n2cc(C)c(=O)[nH]c2=O)C[C@@H]1N=[N+]=[N-] (some centres not stated)

Reference: ChEMBL document CHEMBL1129560, “Nucleoside conjugates. 15. Synthesis and biological activity of anti-HIV nucleoside conjugates of ether and thioether phospholipids” (J Med Chem, 1996)
